From ChEMBL document CHEMBL1140227, “Histone deacetylase inhibitors through click chemistry” (J Med Chem, 2008)

Columns and labels:
Type in all cases: functional
[1] = system: UACC-257; test: Growth inhibition of human UACC257 cells at 10 uM relative to control; details: values are per cent of control
Method in brief: (§1)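 Single-dose NCI human tumour cell line screen, run by the NIH. Percent inhibition of cell line growth was calculated by comparison with untreated samples.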

[2] = system: HT-29; test: Growth inhibition of human HT-29 cells at 10 uM relative to control; details: values are per cent of control
Method in brief: (§2)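 Single-dose preliminary screen in the NCI human cancer cell line panel, run by the NIH. Percent inhibition of cell line growth was calculated by comparison with untreated samples.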

[3] = system: SF-295; test: Growth inhibition of human SF295 cells at 10 uM relative to control; details: values are per cent of control; method in brief: as §2
[4] = system: Malme-3M; test: Growth inhibition of human MALME-3M cells at 10 uM relative to control; details: values are per cent of control; method in brief: as §2
[5] = system: HL-60(TB); test: Growth inhibition of human HL-60(TB) cells at 10 uM relative to control; details: read-out: INH
Method in brief: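 Single-dose cell line screen run by the NCI (NIH) in its human cancer cell line panel, which includes the leukemia line HL-60(TB). Percent growth inhibition was calculated by comparison with untreated samples.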

[6] = system: U-251; test: Growth inhibition of human U251 cells at 10 uM relative to control; details: values are per cent of control; method in brief: as §1
[7] = system: PC-3; test: Growth inhibition of human PC3 cells at 10 uM relative to control; details: values are per cent of control; method in brief: as §2
[8] = system: SK-OV-3; test: Growth inhibition of human SKOV3 cells at 10 uM relative to control; details: values are per cent of control; method in brief: as §2
[9] = system: MDA-MB-468; test: Growth inhibition of human MDA-MB-468 cells at 10 uM relative to control; details: values are per cent of control; method in brief: as §2
[10] = system: SF-539; test: Growth inhibition of human SF539 cells at 10 uM relative to control; details: values are per cent of control; method in brief: as §2
[11] = system: UO-31; test: Growth inhibition of human UO31 cells at 10 uM relative to control; details: values are per cent of control; method in brief: as §1
[12] = system: NCI-H460; test: Growth inhibition of human NCI-H460 cells at 10 uM relative to control; details: values are per cent of control; method in brief: as §2
[13] = system: MOLT-4; test: Growth inhibition of human MOLT4 cells at 10 uM relative to control; details: values are per cent of control; method in brief: as §2
[14] = system: OVCAR-8; test: Growth inhibition of human OVCAR8 cells at 10 uM relative to control; details: values are per cent of control; method in brief: as §2
[15] = cells; details: Homo sapiens, Cancer cell lines
[16] = system: SNB-19; test: Growth inhibition of human SNB19 cells at 10 uM relative to control; details: values are per cent of control; method in brief: as §2
[17] = system: OVCAR-4; test: Growth inhibition of human OVCAR4 cells at 10 uM relative to control; details: values are per cent of control; method in brief: as §2
[18] = system: M14; test: Growth inhibition of human M14 cells at 10 uM relative to control; details: values are per cent of control; method in brief: as §2
[19] = system: A549; test: Growth inhibition of human A549 cells at 10 uM relative to control; details: values are per cent of control; method in brief: as §2
[20] = system: HCT-116; test: Growth inhibition of human HCT116 cells at 10 uM relative to control; details: values are per cent of control; method in brief: as §2
[21] = system: MCF7; test: Growth inhibition of human MCF7 cells at 10 uM relative to control; details: values are per cent of control; method in brief: as §2
[22] = system: K562; test: Growth inhibition of human K562 cells at 10 uM relative to control; details: values are per cent of control; method in brief: as §2
[23] = system: NCI-H226; test: Growth inhibition of human NCI-H226 cells at 10 uM relative to control; details: values are per cent of control; method in brief: as §2
[24] = system: COLO 205; test: Growth inhibition of human COLO205 cells at 10 uM relative to control; details: values are per cent of control; method in brief: as §2
[25] = system: NCI/ADR-RES; test: Growth inhibition of human NCI/ADR-RES cells at 10 uM relative to control; details: values are per cent of control; method in brief: as §2
[26] = system: UACC-62; test: Growth inhibition of human UACC62 cells at 10 uM relative to control; details: values are per cent of control; method in brief: as §1
[27] = system: SK-MEL-2; test: Growth inhibition of human SK-MEL-2 cells at 10 uM relative to control; details: values are per cent of control; method in brief: as §2
[28] = system: A498; test: Growth inhibition of human A498 cells at 10 uM relative to control; details: values are per cent of control; method in brief: as §2
[29] = Growth inhibition of human RPMI8266 cells at 10 uM relative to control; details: values are per cent of control; method in brief: as §2
[30] = system: MDA-MB-435; test: Growth inhibition of human MDA-MB-435 cells at 10 uM relative to control; details: values are per cent of control; method in brief: as §2
[31] = system: HOP-62; test: Growth inhibition of human HOP62 cells at 10 uM relative to control; details: values are per cent of control; method in brief: as §2
[32] = system: OVCAR-5; test: Growth inhibition of human OVCAR5 cells at 10 uM relative to control; details: values are per cent of control; method in brief: as §2
[33] = system: EKVX; test: Growth inhibition of human EKVX cells at 10 uM relative to control; details: values are per cent of control; method in brief: as §2
[34] = system: HCT-15; test: Growth inhibition of human HCT15 cells at 10 uM relative to control; details: values are per cent of control; method in brief: as §2
[35] = system: DU-145; test: Growth inhibition of human DU145 cells at 10 uM relative to control; details: values are per cent of control; method in brief: as §2
[36] = system: NCI-H322M; test: Growth inhibition of human NCI-H322M cells at 10 uM relative to control; details: values are per cent of control; method in brief: as §2
[37] = system: NCI-H522; test: Growth inhibition of human NCI-H522 cells at 10 uM relative to control; details: values are per cent of control; method in brief: as §2
[38] = Growth inhibition of human Hs 578T cells at 10 uM relative to control; details: values are per cent of control; method in brief: as §2
[39] = system: BT-549; test: Growth inhibition of human BT549 cells at 10 uM relative to control; details: values are per cent of control; method in brief: as §2
[40] = system: TK-10; test: Growth inhibition of human TK10 cells at 10 uM relative to control; details: values are per cent of control; method in brief: as §1
[41] = system: 786-0; test: Growth inhibition of human 786-0 cells at 10 uM relative to control; details: values are per cent of control; method in brief: as §2
[42] = system: NCI-H23; test: Growth inhibition of human NCI-H23 cells at 10 uM relative to control; details: values are per cent of control; method in brief: as §2
[43] = system: OVCAR-3; test: Growth inhibition of human OVCAR-3 cells at 10 uM relative to control; details: values are per cent of control; method in brief: as §2
[44] = system: SW-620; test: Growth inhibition of human SW620 cells at 10 uM relative to control; details: values are per cent of control; method in brief: as §1
[45] = system: IGROV-1; test: Growth inhibition of human IGROV1 cells at 10 uM relative to control; details: values are per cent of control; method in brief: as §2
[46] = system: MDA-MB-231; test: Growth inhibition of human MDA-MB-231 cells at 10 uM relative to control; details: values are per cent of control; method in brief: as §2
[47] = system: SNB-75; test: Growth inhibition of human SNB75 cells at 10 uM relative to control; details: values are per cent of control; method in brief: as §1
[48] = system: ACHN; test: Growth inhibition of human ACHN cells at 10 uM relative to control; details: values are per cent of control; method in brief: as §2
[49] = system: KM12; test: Growth inhibition of human KM12 cells at 10 uM relative to control; details: values are per cent of control; method in brief: as §2
[50] = system: CCRF-CEM; test: Growth inhibition of human CCRF-CEM cells at 10 uM relative to control; details: values are per cent of control; method in brief: as §2
[51] = system: SN12C; test: Growth inhibition of human SN12C cells at 10 uM relative to control; details: values are per cent of control; method in brief: as §2
[52] = system: HCC 2998; test: Growth inhibition of human HCC2998 cells at 10 uM relative to control; details: values are per cent of control; method in brief: as §2
[53] = system: T47D; test: Growth inhibition of human T47D cells at 10 uM relative to control; details: values are per cent of control; method in brief: as §1
[54] = system: SK-MEL-5; test: Growth inhibition of human SK-MEL-5 cells at 10 uM relative to control; details: values are per cent of control; method in brief: as §2
[55] = system: SF-268; test: Growth inhibition of human SF268 cells at 10 uM relative to control; details: values are per cent of control; method in brief: as §2

O=C(Cn1cc(C(=O)NO)nn1)c1ccccc1
growth, % of control at 10 µM [1]: 112%
growth, % of control at 10 µM [2]: 115%
growth, % of control at 10 µM [3]: 126%
growth, % of control at 10 µM [4]: 107%
growth, % of control at 10 µM [5]: 136%
growth, % of control at 10 µM [6]: 96.9%
growth, % of control at 10 µM [7]: 82.1%
growth, % of control at 10 µM [8]: 109%
growth, % of control at 10 µM [9]: 110%
growth, % of control at 10 µM [10]: 118%
growth, % of control at 10 µM [11]: 84.7%
growth, % of control at 10 µM [12]: 120%
growth, % of control at 10 µM [13]: 110%
growth, % of control at 10 µM [14]: 96.2%
inhibition at 10 µM [15]: > 95%
growth, % of control at 10 µM [16]: 95.9%
growth, % of control at 10 µM [17]: 112%
growth, % of control at 10 µM [18]: 94.1%
growth, % of control at 10 µM [19]: 103%
growth, % of control at 10 µM [20]: 97.3%
growth, % of control at 10 µM [21]: 112%
growth, % of control at 10 µM [22]: 85.1%
growth, % of control at 10 µM [23]: 87.6%
growth, % of control at 10 µM [24]: 123%
growth, % of control at 10 µM [25]: 91.3%
growth, % of control at 10 µM [26]: 93.3%
growth, % of control at 10 µM [27]: -26.8%
growth, % of control at 10 µM [28]: 67.6%
growth, % of control at 10 µM [29]: 79.8%
growth, % of control at 10 µM [30]: 106%
growth, % of control at 10 µM [31]: 118%
growth, % of control at 10 µM [32]: 84.1%
growth, % of control at 10 µM [33]: 108%
growth, % of control at 10 µM [34]: 108%
growth, % of control at 10 µM [35]: 135%
growth, % of control at 10 µM [36]: 95.9%
growth, % of control at 10 µM [37]: 99.2%
growth, % of control at 10 µM [38]: 90%
growth, % of control at 10 µM [39]: 108%
growth, % of control at 10 µM [40]: 113%
growth, % of control at 10 µM [41]: 105%
growth, % of control at 10 µM [42]: 110%
growth, % of control at 10 µM [43]: 146%
growth, % of control at 10 µM [44]: 94.8%
growth, % of control at 10 µM [45]: 100%
growth, % of control at 10 µM [46]: 101%
growth, % of control at 10 µM [47]: 117%
growth, % of control at 10 µM [48]: 99.2%
growth, % of control at 10 µM [49]: 108%
growth, % of control at 10 µM [50]: 92.1%
growth, % of control at 10 µM [51]: 97.7%
growth, % of control at 10 µM [52]: 107%
growth, % of control at 10 µM [53]: 102%
growth, % of control at 10 µM [54]: 111%
growth, % of control at 10 µM [55]: 104%
